Shown are actives, neighbours in structure and some others; about 2.9% of the full set was active somewhere.
ABHD4 inh = ABHD4 (mouse) inhibition, primary FP screen; Q8VD66; purified mABHD4, FP-Rh probe fluorescence polarization; inhibition, % at 8.92 µM; 0.54% of 370,000 active; AID 720543;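 active means inhibition exceeding the mean over every tested compound plus 3 SD, cut at about 30% in these data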;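 further: 0% = plate median of compound wells and 100% = S159A mutant with DMSO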
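Assay system: mouse ABHD4 enzyme, wild type / Also added: fluorescent activity-based probe FP-Rh / Doses: single nominal dose of 8.92 µM, 0.89% DMSO final / Timing: 45 min compound pre-incubation plus 60 min probe step, 25 °C / Signal: FP readout, ex 525 nm / em 598 nm / Control set: S159A mutant/DMSO as 100%, compound-well median as 0%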
ATG4B inh = ATG4B (human) cysteine protease inhibition. Q9Y4P1. ATG4B cleavage of LC3-PLA2, NBD-HPC fluorescence, 1 h. inhibition, % at 8.33 µM. 0.51% of 340,000 active; in the data active means inhibition above about 40%
SIAE inh = human SIAE inhibition, primary screen. Q9HAT2. SIAE FP-Rh probe binding, fluorescence polarization. inhibition, % at 9.66 µM. 0.69% of 370,000 active. AID 1053197;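 active means inhibition above a cutoff: mean of compounds within the control limits plus 3 SD of those, cut at about 17% in these data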;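 further: 0% = plate median of compound wells and 100% = probe without SIAE protein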
TCR CD3 inh = blocks the human TCR-CD3 interaction; 0.37% of 360,000 active; AID 651800; TAMRA-labeled TCR probe fluorescence, biochemical; inhibition, % at 9.4 µM;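 further: recombinant mutant TCR 2C K166C tagged with TAMRA read by polarization; 0% = receptor in buffer alone and 100% = receptor with positive control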
PRMT1 FP inh = blocks human protein arginine methyltransferase 1; recombinant PRMT1, activity-based probe fluorescence polarization; inhibition, % at 2.79 µM; 1.3% of 370,000 active;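 active means inhibition above about 21% made by adding two undisclosed values, limit read from the data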
Target sequence (Q99873 whole entry, looked up): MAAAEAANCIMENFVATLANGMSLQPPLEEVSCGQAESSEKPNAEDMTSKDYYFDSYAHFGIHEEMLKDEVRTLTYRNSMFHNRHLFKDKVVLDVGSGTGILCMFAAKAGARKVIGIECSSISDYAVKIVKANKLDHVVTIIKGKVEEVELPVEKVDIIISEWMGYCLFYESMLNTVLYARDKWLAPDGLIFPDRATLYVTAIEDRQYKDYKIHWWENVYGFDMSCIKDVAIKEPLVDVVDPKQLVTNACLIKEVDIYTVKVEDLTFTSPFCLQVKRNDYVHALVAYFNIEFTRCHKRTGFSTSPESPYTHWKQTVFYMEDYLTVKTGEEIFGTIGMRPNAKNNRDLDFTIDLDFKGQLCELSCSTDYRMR
HTRA1 inh = blocks human HTRA1 serine peptidase; Q92743; recombinant HTRA1, FP-rhodamine activity-based probe, fluorescence polarization; inhibition, % at 5.96 µM; 0.5% of 340,000 active; AID 504803; in the data active means inhibition above about 36%;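 further: 0% = enzyme with DMSO and 100% = wells lacking enzyme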
BSA probe FL = interferes with TAMRA-BSA probe, flagging TCR-CD3 hits | shares compounds with TCR CD3 inh | inhibition, % at 9.4 µM | TAMRA-labeled BSA probe fluorescence counterscreen | AID 652035 | 10% of 1,200 active; in the data active means inhibition above about 23%;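 further: 0% = buffer low control and 100% = reference high control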
TCR-CD3 conf = confirmation of human TCR-CD3 interaction inhibitors. AID 652036. 48% of 1,200 active. inhibition, % at 9.4 µM. TAMRA-labeled TCR probe fluorescence binding assay. shares compounds with TCR CD3 inh
PRMT1 confirm = confirmation of human PRMT1 inhibitors; 42% of 3,300 active; shares compounds with PRMT1 FP inh; recombinant His-PRMT1, activity-based probe fluorescence polarization; inhibition, % at 2.79 µM;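 active means mean inhibition across replicates above the hit cutoff derived for the earlier primary screen, cut at about 22% in these data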
SIAE confirm = human SIAE inhibition, confirmation; SIAE FP-Rh activity-based probe, fluorescence polarization; shares compounds with SIAE inh; inhibition, % at 9.66 µM; AID 1117263; 13% of 2,300 active;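 active means mean inhibition of the replicates above the hit cutoff set in the primary screen, cut at about 17% in these data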;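 further: 0% = SIAE with DMSO and probe and 100% = probe without SIAE; inhibitors lower polarization as more probe stays unbound to SIAE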
* = called active by the depositor; x = no result shown; + = active, no number. Unless noted, no stated cut-off is given here; in the data, active means inhibition above about 19%; inactive means the rest.

SMILES	ABHD4 inh	ATG4B inh	SIAE inh	TCR CD3 inh	PRMT1 FP inh	HTRA1 inh	PRMT1 confirm	others
CC(C)C[C@H](NC1(C(=O)NC2CCCCC2)CCN(C(=O)OC(C)(C)C)CC1)C(=O)NCCc1c[nH]c2ccccc12	7	x	8	x	4	x	x
Clc1ccc(-c2nnnn2-c2ccc(Cl)cc2)cc1	-5	-1	-2	-6	-1	x	x
O=C(N/N=C\c1c(O)ccc2ccccc12)c1ccc(Cn2cccn2)o1	28	-4	24*	24*	2	18	x	BSA probe FL=-18;TCR-CD3 conf=25*;SIAE confirm=2
COC(=O)C1CN(Cc2ccccc2)CCS(=O)(=O)N1Cc1ccc(C)cc1 (centres undefined)	-7	x	2	x	4	x	x
CCOC(=O)c1c(C)[nH]c(C(=O)COC(=O)c2cnccn2)c1C	21	2	20*	38*	-142	0	x	BSA probe FL=-1;TCR-CD3 conf=6;SIAE confirm=-1
CC(=O)OCC1=C(C(=O)O)N2C(=O)[C@@H](NC(=O)Cc3ccccc3)[C@H]2SC1	4	5	-4	5	27*	6	11
N#Cc1c(N(CCO)CCO)nc(N)c2c(N)nc3c(c12)CC(=O)N3CC1CCCO1 (centres undefined)	8	-1	0	25*	30*	2	14	BSA probe FL=7;TCR-CD3 conf=7
CCC(=O)N1CC2(CC(c3cccc(NC(=O)CC(c4ccccc4)c4ccccc4)c3)=NO2)C[C@H]1C(N)=O (some centres undefined)	0	-20	-16	1	-2	-15	x
CC(=O)Nc1ccc(NC(=O)CSc2nnc(-c3n[nH]c4c3CCC4)n2N)cc1	-1	x	-15	x	-6	x	x
CC(=O)[C@@]1(O)Cc2c(O)c3c(c(O)c2[C@H](O[C@H]2C[C@H](N)[C@H](O)[C@H](C)O2)C1)C(=O)c1ccccc1C3=O	101*	x	81*	175*	169*	x	153*	BSA probe FL=+;TCR-CD3 conf=167*;SIAE confirm=81*
CCOC(=O)C1CCCN(C2CC(=O)N(c3ccccc3)C2=O)C1 (centres undefined)	1	-2	-2	-6	57*	-3	0
C[C@@H]1CCN(C2CC2)S(=O)(=O)c2ccc(N3CCC[C@@H]3C)cc2O1	7	x	3	x	2	x	x
O=S(=O)(/N=S1\CC=CCN1S(=O)(=O)c1ccccc1)c1ccccc1 (centres undefined)	-4	-11	20*	-8	41*	-4	78*	SIAE confirm=2
Nc1cccc2cc(S(=O)(=O)O)ccc12	64*	-1	20*	27*	34*	14	17	BSA probe FL=14;TCR-CD3 conf=15;SIAE confirm=2
COc1ccc(N2C(=O)CC(Sc3nc(C)cc(C)c3C#N)C2=O)cc1 (centres undefined)	1	-9	0	2	7	-2	x
COc1c(OC(C)=O)ccc(/C=C/c2ccc3cccc(OC)c3n2)c1[N+](=O)[O-]	-17	32	-9	-1	5	14	x
COc1cc(C=NNC(=O)Cn2nc(C)cc2C)ccc1OC(=O)C1CC1	20	-4	20*	30*	-75	25	x	BSA probe FL=1;TCR-CD3 conf=4;SIAE confirm=0
Cc1ccc(N(C)c2nc(N)nc(N)c2N=O)cc1	85*	x	52*	197*	173*	x	x	BSA probe FL=+;TCR-CD3 conf=198*;SIAE confirm=95*
Cc1c[nH]c2cccc(-c3ccc(Cl)cc3Cl)c12	-12	x	3	x	-1	x	x
Cc1ccc2nc(-c3ccc(NC(=O)CSc4nnc(-c5cc(-c6ccc(F)cc6)n[nH]5)n4N)cc3)sc2c1	2	x	-6	x	-1	x	x
Cc1cc(C)c(N2C(=O)CC(Sc3ccccc3N)C2=O)c(C)c1 (centres undefined)	-2	x	5	2	34*	9	19
CC(=O)c1c(C)[nH]c(C(=O)OCC(=O)NCc2ccc(Cl)cc2)c1C	13	-4	24*	23*	168*	-29	-2	BSA probe FL=1;TCR-CD3 conf=0;SIAE confirm=-7
Cc1nc(N2CCOCC2)c2oc3ccccc3c2n1	1	2	4	9	-2	3	x
C/C(=N\NC(=S)NCCc1ccccc1)c1ccc(O)cc1O	14	0	17*	28*	2	29	x	BSA probe FL=-16;TCR-CD3 conf=8;SIAE confirm=20*
NS(=O)(=O)c1ccc(NCc2c(F)cccc2Cl)cc1	-5	22	14	1	-2	4	x
COC(=O)[C@]12C[C@H](CC(=O)NCCc3ccccc3OC)C(=O)N(Cc3ccccc3)C1=C[C@H](COCc1ccccc1)O[C@@H]2C	-2	x	-2	x	-2	x	x

Source: PubChem BioAssay
